ChEMBL document CHEMBL1255409, “In vitro activity of ceftaroline against 623 diverse strains of anaerobic bacteria” (2010)
In brackets after ≈: the same amount, converted by molar mass.

Assays:
Assay type in all cases: functional
Bacteroides fragilis = assay: Antimicrobial activity against Bacteroides fragilis under anaerobic conditions after 44 hrs by CLSI-M11-47 protocol based agar dilution method
How it was run: (§1)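 Reference agar dilution per CLSI M11-A7 with plates made on test day. Clinical isolates were stored at −70°C in 20% skim milk, subcultured twice, and 48-h cell paste was suspended in brucella broth to 0.5 McFarland. About 10^5 CFU/spot was applied with a Steers replicator. Plates were incubated 44 h at 37°C anaerobically. MIC was the lowest concentration giving complete inhibition or marked growth reduction versus the drug-free control.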

[1] = test system: Bacteroides thetaiotaomicron; assay: Antimicrobial activity against Bacteroides thetaiotaomicron under anaerobic conditions after 44 hrs by CLSI-M11-47 protocol based agar dilution method; how it was run: as §1
Bacteroides caccae = assay: Antimicrobial activity against Bacteroides caccae under anaerobic conditions after 44 hrs by CLSI-M11-47 protocol based agar dilution method; how it was run: as §1
Parabacteroides merdae = assay: Antimicrobial activity against Bacteroides merdae under anaerobic conditions after 44 hrs by CLSI-M11-47 protocol based agar dilution method; how it was run: as §1
Phocaeicola vulgatus = assay: Antimicrobial activity against Bacteroides vulgatus under anaerobic conditions after 44 hrs by CLSI-M11-47 protocol based agar dilution method; how it was run: as §1
[2] = test system: Prevotella melaninogenica; assay: Antimicrobial activity against Prevotella melaninogenica under anaerobic conditions after 44 hrs by CLSI-M11-47 protocol based agar dilution method
How it was run: (§2)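 Clinical isolates were stored at −70°C in 20% skim milk and identified phenotypically or by partial 16S rRNA sequencing. Each strain was subcultured twice from frozen stock. Cell paste from 48-h cultures was suspended in brucella broth to a 0.5 McFarland standard. About 10^5 CFU per spot were applied by Steers replicator to agar dilution plates prepared on the day of testing. Plates were incubated 44 h at 37°C in an anaerobic chamber. MIC was taken as the lowest concentration giving complete inhibition or marked reduction of growth versus the drug-free control.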

Prevotella nanceiensis = assay: Antimicrobial activity against Prevotella nanceiensis under anaerobic conditions after 44 hrs by CLSI-M11-47 protocol based agar dilution method; conditions: Hoylesella nanceiensis; how it was run: as §2
Fusobacterium varium = assay: Antimicrobial activity against Fusobacterium varium under anaerobic conditions after 44 hrs by CLSI-M11-47 protocol based agar dilution method; how it was run: as §2
Anaerococcus prevotii = assay: Antimicrobial activity against Anaerococcus prevotii under anaerobic conditions after 44 hrs by CLSI-M11-47 protocol based agar dilution method; how it was run: as §1
[3] = test system: Peptoniphilus asaccharolyticus; assay: Antimicrobial activity against Peptoniphilus asaccharolyticus under anaerobic conditions after 44 hrs by CLSI-M11-47 protocol based agar dilution method; how it was run: as §2
[4] = test system: Peptostreptococcus anaerobius; assay: Antimicrobial activity against Peptostreptococcus anaerobius under anaerobic conditions after 44 hrs by CLSI-M11-47 protocol based agar dilution method; how it was run: as §2
[5] = test system: Peptostreptococcus stomatis; assay: Antimicrobial activity against Peptostreptococcus stomatis under anaerobic conditions after 44 hrs by CLSI-M11-47 protocol based agar dilution method; how it was run: as §2
[6] = test system: Anaerococcus lactolyticus; assay: Antimicrobial activity against Anaerococcus lactolyticus under anaerobic conditions after 44 hrs by CLSI-M11-47 protocol based agar dilution method; how it was run: as §1
Gemella morbillorum = assay: Antimicrobial activity against Gemella morbillorum under anaerobic conditions after 44 hrs by CLSI-M11-47 protocol based agar dilution method; how it was run: as §2
Cutibacterium acnes = assay: Antimicrobial activity against Propionibacterium acnes under anaerobic conditions after 44 hrs by CLSI-M11-47 protocol based agar dilution method; how it was run: as §2
Clostridium perfringens = assay: Antimicrobial activity against Clostridium perfringens under anaerobic conditions after 44 hrs by CLSI-M11-47 protocol based agar dilution method
[7] = test system: Enterocloster clostridioformis; assay: Antimicrobial activity against Clostridium clostridioforme under anaerobic conditions after 44 hrs by CLSI-M11-47 protocol based agar dilution method; how it was run: as §1
Clostridium aldenense = assay: Antimicrobial activity against Clostridium aldenense under anaerobic conditions after 44 hrs by CLSI-M11-47 protocol based agar dilution method; conditions: Enterocloster aldenensis; how it was run: as §1
Clostridium bolteae = assay: Antimicrobial activity against Clostridium bolteae under anaerobic conditions after 44 hrs by CLSI-M11-47 protocol based agar dilution method; conditions: Enterocloster bolteae; how it was run: as §1
[8] = test system: Clostridium celerecrescens; assay: Antimicrobial activity against Clostridium celerecrescens under anaerobic conditions after 44 hrs by CLSI-M11-47 protocol based agar dilution method; conditions: Lacrimispora celerecrescens; how it was run: as §1
Clostridium symbiosum = assay: Antimicrobial activity against Clostridium symbiosum under anaerobic conditions after 44 hrs by CLSI-M11-47 protocol based agar dilution method; how it was run: as §1

Cc1ncc([N+](=O)[O-])n1CCO [METRONIDAZOLE]
MIC50 (Bacteroides fragilis): 1 µg/mL (≈ 5.84 µM) | MIC90 (Bacteroides fragilis): 2 µg/mL (≈ 11.7 µM) | MIC50 [1]: 1 µg/mL (≈ 5.84 µM) | MIC90 [1]: 1 µg/mL (≈ 5.84 µM) | MIC50 (Bacteroides caccae): 1 µg/mL (≈ 5.84 µM) | MIC90 (Bacteroides caccae): 2 µg/mL (≈ 11.7 µM) | MIC50 (Parabacteroides merdae): 1 µg/mL (≈ 5.84 µM) | MIC90 (Parabacteroides merdae): 2 µg/mL (≈ 11.7 µM) | MIC50 (Phocaeicola vulgatus): 1 µg/mL (≈ 5.84 µM) | MIC90 (Phocaeicola vulgatus): 2 µg/mL (≈ 11.7 µM) | MIC50 [2]: 0.5 µg/mL (≈ 2.92 µM) | MIC90 [2]: 1 µg/mL (≈ 5.84 µM) | MIC50 (Prevotella nanceiensis): 0.5 µg/mL (≈ 2.92 µM) | MIC90 (Prevotella nanceiensis): 2 µg/mL (≈ 11.7 µM) | MIC50 (Fusobacterium varium): 0.25 µg/mL (≈ 1.46 µM) | MIC90 (Fusobacterium varium): 0.5 µg/mL (≈ 2.92 µM) | MIC50 (Anaerococcus prevotii): 1 µg/mL (≈ 5.84 µM) | MIC90 (Anaerococcus prevotii): 2 µg/mL (≈ 11.7 µM) | MIC50 [3]: 1 µg/mL (≈ 5.84 µM) | MIC90 [3]: 1 µg/mL (≈ 5.84 µM) | MIC50 [4]: 0.5 µg/mL (≈ 2.92 µM) | MIC90 [4]: 1 µg/mL (≈ 5.84 µM) | MIC50 [5]: 0.5 µg/mL (≈ 2.92 µM) | MIC90 [5]: 1 µg/mL (≈ 5.84 µM) | MIC50 [6]: 1 µg/mL (≈ 5.84 µM) | MIC90 [6]: 4 µg/mL (≈ 23.4 µM) | MIC50 (Gemella morbillorum): 1 µg/mL (≈ 5.84 µM) | MIC90 (Gemella morbillorum): 4 µg/mL (≈ 23.4 µM) | MIC50 (Cutibacterium acnes): > 32 µg/mL | MIC90 (Cutibacterium acnes): > 32 µg/mL | MIC50 (Clostridium perfringens): 2 µg/mL (≈ 11.7 µM) | MIC90 (Clostridium perfringens): 4 µg/mL (≈ 23.4 µM) | MIC50 [7]: 0.06 µg/mL (≈ 0.351 µM) | MIC90 [7]: 0.25 µg/mL (≈ 1.46 µM) | MIC50 (Clostridium aldenense): 0.06 µg/mL (≈ 0.351 µM) | MIC90 (Clostridium aldenense): 0.25 µg/mL (≈ 1.46 µM) | MIC50 (Clostridium bolteae): 0.06 µg/mL (≈ 0.351 µM) | MIC90 (Clostridium bolteae): 0.25 µg/mL (≈ 1.46 µM) | MIC50 [8]: 0.5 µg/mL (≈ 2.92 µM) | MIC90 [8]: 4 µg/mL (≈ 23.4 µM) | MIC50 (Clostridium symbiosum): 0.5 µg/mL (≈ 2.92 µM) | MIC90 (Clostridium symbiosum): 4 µg/mL (≈ 23.4 µM)

CCO/N=C(\C(=O)N[C@@H]1C(=O)N2C(C(=O)[O-])=C(Sc3nc(-c4cc[n+](C)cc4)cs3)CS[C@H]12)c1nsc(NP(=O)(O)O)n1 [CEFTAROLINE FOSAMIL]
MIC50 (Bacteroides fragilis): 16 µg/mL (≈ 23.4 µM) | MIC90 (Bacteroides fragilis): 64 µg/mL (≈ 93.5 µM) | MIC50 [1]: 64 µg/mL (≈ 93.5 µM) | MIC90 [1]: > 64 µg/mL | MIC50 (Bacteroides caccae): 64 µg/mL (≈ 93.5 µM) | MIC90 (Bacteroides caccae): > 64 µg/mL | MIC50 (Parabacteroides merdae): 64 µg/mL (≈ 93.5 µM) | MIC90 (Parabacteroides merdae): > 64 µg/mL | MIC50 (Phocaeicola vulgatus): 64 µg/mL (≈ 93.5 µM) | MIC90 (Phocaeicola vulgatus): > 64 µg/mL | MIC50 [2]: 2 µg/mL (≈ 2.92 µM) | MIC90 [2]: 32 µg/mL (≈ 46.7 µM) | MIC50 (Prevotella nanceiensis): 2 µg/mL (≈ 2.92 µM) | MIC90 (Prevotella nanceiensis): 32 µg/mL (≈ 46.7 µM) | MIC50 (Fusobacterium varium): 0.25 µg/mL (≈ 0.365 µM) | MIC90 (Fusobacterium varium): 0.5 µg/mL (≈ 0.73 µM) | MIC50 (Anaerococcus prevotii): 0.03 µg/mL (≈ 0.0438 µM) | MIC90 (Anaerococcus prevotii): 0.125 µg/mL (≈ 0.183 µM) | MIC50 [3]: 0.06 µg/mL (≈ 0.0876 µM) | MIC90 [3]: 0.25 µg/mL (≈ 0.365 µM) | MIC50 [4]: 0.5 µg/mL (≈ 0.73 µM) | MIC90 [4]: 4 µg/mL (≈ 5.84 µM) | MIC50 [5]: 0.5 µg/mL (≈ 0.73 µM) | MIC90 [5]: 4 µg/mL (≈ 5.84 µM) | MIC50 [6]: 0.06 µg/mL (≈ 0.0876 µM) | MIC90 [6]: 1 µg/mL (≈ 1.46 µM) | MIC50 (Gemella morbillorum): 0.06 µg/mL (≈ 0.0876 µM) | MIC90 (Gemella morbillorum): 1 µg/mL (≈ 1.46 µM) | MIC50 (Cutibacterium acnes): ≤ 0.008 µg/mL | MIC90 (Cutibacterium acnes): 0.06 µg/mL (≈ 0.0876 µM) | MIC50 (Clostridium perfringens): 0.125 µg/mL (≈ 0.183 µM) | MIC90 (Clostridium perfringens): 0.25 µg/mL (≈ 0.365 µM) | MIC50 [7]: 1 µg/mL (≈ 1.46 µM) | MIC90 [7]: 2 µg/mL (≈ 2.92 µM) | MIC50 (Clostridium aldenense): 1 µg/mL (≈ 1.46 µM) | MIC90 (Clostridium aldenense): 2 µg/mL (≈ 2.92 µM) | MIC50 (Clostridium bolteae): 1 µg/mL (≈ 1.46 µM) | MIC90 (Clostridium bolteae): 2 µg/mL (≈ 2.92 µM) | MIC50 [8]: 0.5 µg/mL (≈ 0.73 µM) | MIC90 [8]: 16 µg/mL (≈ 23.4 µM) | MIC50 (Clostridium symbiosum): 0.5 µg/mL (≈ 0.73 µM) | MIC90 (Clostridium symbiosum): 16 µg/mL (≈ 23.4 µM)
